Series [1] has as its system BMDM. In words: Immunostimulatory activity in mincle-/- C57BL/6 mouse GM-CSF derived BMDM assessed as increase in IL-1beta release at […] after 24 hrs by sandwich ELISA method. It is filed as functional, cell-based. In outline: (§1)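 Wild-type or Mincle−/− C57BL/6 bone marrow was cultured 8 days with GM-CSF 50 ng/mL in complete RPMI. Macrophages were detached with Acutase and seeded on ligand-coated plates (0.1 or 1 nmol/well); LPS 100 ng/mL was used as comparator. Supernatant was taken at 24 h and TNF, IL-6, IL-1β and MIP-2 measured by sandwich ELISA. Representative of three experiments in triplicate (±SD).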
Background: An ELISA detects its analyte on a solid surface through an enzyme-linked reagent.

Series [2] is filed under the species Mus musculus. The series is described as follows: Adjuvant activity in immunized C57BL/6 mouse assessed as increase in antigen specific IFNgamma production in spelnocytes at 0.3 umol treated with ovalbumin for 7 days followed by stimulation with OVA for 7 days and restimulation with OVA measured 24 to 48 hrs post OVA challenge. It is filed as functional, cell-based. In outline: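 C57BL/6 mice (8–12 wk) given s.c. oil-in-water emulsion (mineral oil/Tween-80/PBS 9:1:90) holding OVA 200 μg ± adjuvant 0.3 μmol; controls were OVA alone or no OVA. Footpad challenge with OVA 100 μg on day 7, spleens taken day 14. Splenocytes restimulated with OVA 10, 30 or 100 μg/mL. Cell number read at 450 nm after 3 h with a count reagent; IFN-γ and IL-17 measured by ELISA.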

For series [3], the target named is T1, C-type lectin domain family 4 member E (Homo sapiens) (UniProt Q9ULY5).
T1 sequence (whole entry): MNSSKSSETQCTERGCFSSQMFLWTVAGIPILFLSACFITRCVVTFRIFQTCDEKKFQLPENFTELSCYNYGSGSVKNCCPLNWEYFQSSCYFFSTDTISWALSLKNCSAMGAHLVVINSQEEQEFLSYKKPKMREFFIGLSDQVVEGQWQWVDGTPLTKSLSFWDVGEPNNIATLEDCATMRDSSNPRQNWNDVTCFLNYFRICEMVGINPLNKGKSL
The series is described as follows: Binding affinity to recombinant human mincle extracellular domain fused with human IgG Fc expressed in HEK293T cells at 0.1 nmol by ELISA. It is filed as cell-based. The note with it: HEK-293T.

The species entered for series [4] is Mus musculus. In words: Adjuvant activity in immunized C57BL/6 mouse assessed as increase in OVA-specific IgG1 production in serum at 0.3 umol treated with ovalbumin for 7 days followed by stimulation with OVA for 7 days and restimulation with OVA measured 24 to 48 hrs post OVA challenge relative to control. In kind it is functional. In outline:
(§2)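 Sera were taken on days 0, 7 and 14 from C57BL/6 mice sensitized s.c. with emulsion containing OVA 200 μg ± adjuvant 0.3 μmol and footpad-challenged with OVA on day 7. OVA-specific IgG, IgG1, IgG2b and IgG2c were measured by ELISA with HRP-coupled anti-mouse secondaries. EC50 was taken from absorbance at 450 nm plotted against log serum concentration.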

Series [5] relates to BMDM. In words: Immunostimulatory activity in mincle-/- C57BL/6 mouse GM-CSF derived BMDM assessed as increase in MIP2 release at […] after 24 hrs by sandwich ELISA method. In kind it is functional, cell-based. In outline: as §1
The nature of series [6]: Toxicity in Atlantic horseshoe crab blood limulus amebocyte lysate by chromogenic endotoxin test. The note with it: limulus polyphemus. Summed up:
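Endotoxin was measured by chromogenic Limulus amebocyte lysate assay at a sensitivity of ≤0.1 EU/mL.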

Series [7] has as its target T2, C-type lectin domain family 4 member E (Mus musculus) (UniProt Q9R0Q8).
T2 sequence (whole entry): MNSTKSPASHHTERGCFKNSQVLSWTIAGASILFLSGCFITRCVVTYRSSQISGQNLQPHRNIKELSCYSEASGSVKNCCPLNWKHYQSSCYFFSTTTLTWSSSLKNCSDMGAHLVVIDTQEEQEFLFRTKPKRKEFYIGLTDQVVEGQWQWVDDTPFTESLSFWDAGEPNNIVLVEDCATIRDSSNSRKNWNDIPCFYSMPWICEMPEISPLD
In words: Agonist activity at mouse mincle coupled with FcRgamma expressed in 2B4-NFAT-GFP reporter cells after 18 hrs by flow cytometric analysis. In kind it is cell-based. In outline:
(§3)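 2B4 NFAT-GFP reporter cells expressing mouse or human Mincle plus FcRγ were placed on plates coated with ligand at 0.01, 0.1 or 1 nmol/well; cells expressing FcRγ only served as negative control. Ligand was coated from isopropanol, 0.05 mM, and solvent evaporated. After 18 h, cells were harvested, stained with propidium iodide and GFP read by flow cytometry. Mean of three experiments in duplicate (±SEM).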

For series [8], the species on record is Mus musculus. The series is described as follows: Adjuvant activity in immunized C57BL/6 mouse assessed as increase in OVA-specific IgG2b production in serum at 0.3 umol treated with ovalbumin for 7 days followed by stimulation with OVA for 7 days and restimulation with OVA measured 24 to 48 hrs post OVA challenge. In kind it is functional.
The test system of series [9] is T3, C-type lectin domain family 4 member E (Homo sapiens), Q9ULY5 [R183A].
T3 sequence (whole entry): T1 sequence (whole entry) with R183A
In words: Agonist activity at human mincle R183A mutant expressed in NFAT-GFP reporter cells up to 3000 pmol after 18 hrs by flow cytometric analysis. It is filed as cell-based. Summed up: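 The hMincle R183A mutant, made by site-directed mutagenesis, was retrovirally introduced into 2B4 NFAT-GFP cells expressing FcRγ only. Cells were stimulated on plates coated with increasing ligand amounts for 18 h, and NFAT-GFP was read by flow cytometry. Mean of two independent experiments in duplicate (±SEM).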
(In general: In flow cytometry, cells or beads pass a laser one at a time.)

In series [10] the target is T1, C-type lectin domain family 4 member E (Homo sapiens). In words: Agonist activity at human mincle coupled with FcRgamma expressed in 2B4-NFAT-GFP reporter cells after 18 hrs by flow cytometric analysis. It is filed as cell-based. Summed up: as §3
In series [11] the target is T2, C-type lectin domain family 4 member E (Mus musculus). The series is described as follows: Binding affinity to recombinant mouse mincle extracellular domain fused with human IgG Fc expressed in HEK293T cells at 0.1 nmol by ELISA. In kind it is cell-based. Conditions: HEK-293T.
The species named for series [12] is Mus musculus. The series is described as follows: Adjuvant activity in immunized C57BL/6 mouse assessed as footpad swelling at 0.3 umol treated with ovalbumin for 7 days followed by stimulation with OVA for 7 days measured 24 to 48 hrs post OVA challenge. In kind it is functional.
For series [13], the target named is T2, C-type lectin domain family 4 member E (Mus musculus). The series is described as follows: Agonist activity at mincle in wild type C57BL/6 mouse GM-CSF derived BMDM assessed as increase in MIP2 release at 0.1 to 1 nmol after 24 hrs by sandwich ELISA. Summed up: as §1
The species entered for series [14] is Mus musculus. In words: Adjuvant activity in immunized C57BL/6 mouse assessed as increase in OVA-specific IgG production in serum at 0.3 umol treated with ovalbumin for 7 days followed by stimulation with OVA for 7 days and restimulation with OVA measured 24 to 48 hrs post OVA challenge. In kind it is functional. Summed up:
as §2

The species entered for series [15] is Mus musculus. The series is described as follows: Adjuvant activity in immunized C57BL/6 mouse assessed as increase in OVA-specific IgG2c production in serum at 0.3 umol treated with ovalbumin for 7 days followed by stimulation with OVA for 7 days and restimulation with OVA measured 24 to 48 hrs post OVA challenge relative to control. It is filed as functional.

The source of these data is ChEMBL document CHEMBL4033780, “Lipidated Brartemicin Analogues Are Potent Th1-Stimulating Vaccine Adjuvants” (J Med Chem, 2018).

Positions count from the first letter of the chain named. Calls of active or inactive are those of the source. The rule behind the calls is not given here.

As for `CCCCCCCCCCCCCCCCCCOc1ccc(C(=O)OC[C@H]2O[C@H](O[C@H]3O[C@H](COC(=O)c4ccc(OCCCCCCCCCCCCCCCCCC)cc4O)[C@@H](O)[C@H](O)[C@H]3O)[C@H](O)[C@@H](O)[C@@H]2O)c(O)c1`, the result (in the series on BMDM [1]; in the series with BMDM [5]; in series [9]; in the series listed under Mus musculus [12]) was inactive. For the same compound, the result (in the series listed under Mus musculus [2]; in [3]; in the series filed under Mus musculus [8]; in [11]; in series [13]; in the series listed under Mus musculus [14]) was Active. Moreover, the results for the “fold change (FC)” value in the series filed under Mus musculus [4] and in the series listed under Mus musculus [15] were 2 and 3, respectively. For the same compound, the Activity entry in series [6] was “<= 0.1 EU/ml”; in series [7], “Dose-dependent effect”; in series [10], “Dose-dependent effect”.
